The target in one data set is Acetylcholinesterase (Homo sapiens, UniProt P22303). Description: Inhibition of human serum AChE.
In a further data set the target is Cholinesterase (Homo sapiens, UniProt P06276). Kind of data set: Inhibition of human serum BuChE. In short, it runs like this:
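BuChE purified from human serum; activity read by Ellman's method. IC50 is the inhibitor concentration that cuts enzyme activity by 50%, taken as the mean of two independent measurements each run in duplicate.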

Data set [1] can be described thus: Inhibition of amyloid beta (1-42) aggregation at 10 uM by thioflavin T based fluorometric assay. Summed up:
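Aβ1-42 self-induced aggregation, read by thioflavin T fluorescence, with Aβ1-42 to inhibitor ratio 5/1. Reported as % inhibition. Mean of two independent experiments, each in duplicate. Controls added compound to already-aggregated Aβ after ThT dilution to exclude ThT displacement.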

The subject of data set [2] is SH-SY5Y. Kind of data set: Neurotoxicity in human SH-SY5Y cells assessed as decrease in cell viability at 1 to 50 uM by MTT assay. The data set is classed as toxicity, cell-based. In short, it runs like this:
(§1)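 SH-SY5Y human neuronal-like cells treated with compound alone for 24 h, with viability read by colorimetric MTT assay. IC50 is the concentration giving 50% inhibition of neuronal viability. Range tested 1–50 µM.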

In data set [3] the test system is SH-SY5Y. Kind of data set: Neurotoxicity in human SH-SY5Y cells assessed as cell viability at 0.1 to 10 uM by MTT assay. The class given is toxicity, cell-based.
For data set [4], the system named is SH-SY5Y. Kind of data set: Neuroprotective activity in human SH-SY5Y cells assessed as inhibition of amyloid beta(1-42)-induced neurotoxicity at 1 uM incubated for 3 hrs by MTT assay. The class given is functional. Further details: scale not given: the % may be the effect or the level left. In short, it runs like this: (§2)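 Human neuronal-like SH-SY5Y cells exposed for 3 h to Aβ1–42 pre-aggregated to oligomers, with compound present. Viability read by MTT colorimetric assay. Result expressed as % inhibition of oligomer-induced neurotoxicity, mean ± SD of at least two independent experiments.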

Data set [5] in a line: Neurotoxicity in human SH-SY5Y cells assessed as decrease in cell viability by MTT assay. The data set is classed as toxicity, cell-based. Summed up:
as §1
(Tetrazolium dyes change colour on reduction, which living cells bring about.)

The subject of data set [6] is SH-SY5Y. Description: Neurotoxicity in human SH-SY5Y cells assessed as cell viability at 0.1 to 1 uM by MTT assay. The data set is classed as toxicity, cell-based.
The subject of data set [7] is SH-SY5Y. Description: Neuroprotective activity in human SH-SY5Y cells assessed as inhibition of amyloid beta(1-42)-induced neurotoxicity at 10 uM incubated for 3 hrs by MTT assay. The class given is functional. Set-up: scale not given: the % may be the effect or the level left. Summed up: as §2

Structures are written as SMILES.

Sequence of Cholinesterase (P06276 whole entry): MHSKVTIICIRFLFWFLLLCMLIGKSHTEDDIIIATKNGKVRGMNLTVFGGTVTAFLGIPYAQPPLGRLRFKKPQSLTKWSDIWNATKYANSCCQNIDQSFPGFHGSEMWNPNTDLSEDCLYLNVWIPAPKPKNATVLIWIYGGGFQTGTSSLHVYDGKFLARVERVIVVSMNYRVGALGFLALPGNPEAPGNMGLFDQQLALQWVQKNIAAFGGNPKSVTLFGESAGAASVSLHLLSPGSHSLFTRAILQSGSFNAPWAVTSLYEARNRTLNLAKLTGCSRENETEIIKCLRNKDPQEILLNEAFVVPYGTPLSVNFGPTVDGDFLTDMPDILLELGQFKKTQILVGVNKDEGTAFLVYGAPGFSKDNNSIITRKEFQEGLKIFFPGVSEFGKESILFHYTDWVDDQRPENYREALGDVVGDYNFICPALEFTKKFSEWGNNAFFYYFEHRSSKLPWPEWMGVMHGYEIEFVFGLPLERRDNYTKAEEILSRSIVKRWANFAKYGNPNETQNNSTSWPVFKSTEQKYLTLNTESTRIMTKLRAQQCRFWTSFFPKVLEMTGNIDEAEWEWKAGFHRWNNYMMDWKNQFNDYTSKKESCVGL
Sequence of Acetylcholinesterase (P22303 whole entry): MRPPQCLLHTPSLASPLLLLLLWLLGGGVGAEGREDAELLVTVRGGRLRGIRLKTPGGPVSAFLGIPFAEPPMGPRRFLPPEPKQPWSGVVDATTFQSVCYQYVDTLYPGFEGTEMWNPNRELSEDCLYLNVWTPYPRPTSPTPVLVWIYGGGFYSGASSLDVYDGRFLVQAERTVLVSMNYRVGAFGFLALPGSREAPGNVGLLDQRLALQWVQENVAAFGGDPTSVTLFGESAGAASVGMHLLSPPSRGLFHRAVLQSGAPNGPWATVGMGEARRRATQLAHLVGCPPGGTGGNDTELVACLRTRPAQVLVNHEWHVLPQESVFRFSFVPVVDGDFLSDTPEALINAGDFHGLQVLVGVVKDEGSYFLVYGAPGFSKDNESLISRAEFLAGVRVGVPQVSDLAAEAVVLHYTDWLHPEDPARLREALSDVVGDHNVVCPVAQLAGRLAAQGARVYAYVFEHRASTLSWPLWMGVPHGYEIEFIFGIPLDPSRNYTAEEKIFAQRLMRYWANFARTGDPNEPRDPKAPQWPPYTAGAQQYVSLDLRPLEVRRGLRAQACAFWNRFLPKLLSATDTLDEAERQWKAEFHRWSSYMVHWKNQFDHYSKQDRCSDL

Usually IC50 stands for the concentration needed to halve the response being measured. A word on the inhibition: it is the relative decrease from the control value, in per cent. As to `COc1cc(CNCCCNC2=CC(=O)C(NCCCNCc3ccc(O)c(OC)c3)=CC2=O)ccc1O`, the 50% inhibitory concentration (IC50) against Acetylcholinesterase was 0.198 µM; on Cholinesterase it was 8.24 µM. The compound further had an inhibition in data set [1] of 22%. Moreover, the Activity entry in the data set with SH-SY5Y [2] was “Non-toxic”; in the data set with SH-SY5Y [3], “Non-toxic”; in the data set on SH-SY5Y [4], 25%.
For `O=C1C=C(NCCCNCc2cc3ccccc3o2)C(=O)C=C1NCCCNCc1cc2ccccc2o1`, the concentration for half-maximal inhibition (IC50) on Acetylcholinesterase came to 21.8 µM; against Cholinesterase, 2.6 µM; in [5], 14.8 µM. Also, the inhibition in [1] stood at 27.2%. Moreover, the Activity result with SH-SY5Y [6] was “Non-toxic”; in the data set on SH-SY5Y [4] it was 25%.
In the case of `O=C1C=C(NCCCCCCNCc2ccc(-c3nc4ccccc4s3)cc2)C(=O)C=C1NCCCCCCNCc1ccc(-c2nc3ccccc3s2)cc1`, the IC50 on Acetylcholinesterase was 0.305 µM; on Cholinesterase it was 27.3 µM. Also, the inhibition in [1] was determined as 25.7%.
For `O=C1C=C(NCCCNCc2ccc(-c3nc4ccccc4s3)cc2)C(=O)C=C1NCCCNCc1ccc(-c2nc3ccccc3s2)cc1`, in that order: 31.4 µM, 35.3 µM and 41.4%.
For the compound `O=C1C=C(NCCCNCc2nc3ccccc3s2)C(=O)C=C1NCCCNCc1nc2ccccc2s1`, the concentration for half-maximal inhibition (IC50) on Acetylcholinesterase and on Cholinesterase was > 10 µM throughout. In data set [1], the inhibition worked out at 16.2%. The Activity result is “Non-toxic” in the data set on SH-SY5Y [2], “Non-toxic” in the data set with SH-SY5Y [6] and 25% in the data set on SH-SY5Y [4].
Take `O=C1C=C(NCCCCCCNCc2nc3ccccc3s2)C(=O)C=C1NCCCCCCNCc1nc2ccccc2s1`: the IC50 against Acetylcholinesterase is 22 µM; on Cholinesterase it was > 10 µM. The same compound showed an inhibition in data set [1] of 18.5%.
On to `COc1cc(CNCCCCCCNC2=CC(=O)C(NCCCCCCNCc3ccc(O)c(OC)c3)=CC2=O)ccc1O`, for which the results for the IC50 at Acetylcholinesterase and against Cholinesterase were 0.102 µM and 1.6 µM, respectively. Besides, in [1], the inhibition stood at 50.4%.
In the case of `COc1cc(/C=C/C(=O)CC(=O)/C=C/c2ccc(O)c(OC)c2)ccc1O`, in data set [1], the inhibition was found to be 34.4%.
With `O=C1C=C(NCCCCCCNCc2cc3ccccc3o2)C(=O)C=C1NCCCCCCNCc1cc2ccccc2o1`, the figures for the IC50 against Acetylcholinesterase and on Cholinesterase were > 10 µM and 84.2 µM, respectively. In [1], this compound showed an inhibition of 18.4%.
Turning to `CCN(CCCCCCNC1=CC(=O)C(NCCCCCCN(CC)Cc2ccccc2OC)=CC1=O)Cc1ccccc1OC` [MEMOQUIN], the concentration for half-maximal inhibition (IC50) in [5] was found to be 19.4 µM. For the same compound, the Activity entry in the data set on SH-SY5Y [6] is given as “Non-toxic”; in the data set on SH-SY5Y [4] it was 70%; in the data set with SH-SY5Y [7], 80%.

Source of the values: ChEMBL document CHEMBL1770071, “Multitargeted drugs discovery: balancing anti-amyloid and anticholinesterase capacity in a single chemical entity” (Bioorg Med Chem Lett, 2011).
